Data reported in ChEMBL document CHEMBL1125311, “Inhibition of human leukocyte elastase. 4. Selection of a substituted cephalosporin (L-658,758) as a topical aerosol” (J Med Chem, 1992).
Each block holds one molecule with its values, some of them ahead of it.

Columns and labels:
[1] = tested on: Cricetinae gen. sp.; test: Compound was evaluated in vivo for inhibition of HLE-induced hemorrhage in hamster lung at 100 microg 30 min after administration; format: functional, Cricetulus griseus
In short: (§1)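 Hamster, intratracheal dosing of compound (per animal) 30 min before IT instillation of 50 μg HLE (50 units in Experimental); hemorrhage read 3 h later: lungs lavaged with saline, hemoglobin in lavage measured at 414 nm. Percent inhibition from drug-treated vs vehicle-treated hemorrhage; three animals per dose and time. Titration at 100, 30, 10, 3 μg/animal gives ED50.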

[2] = tested on: Cricetinae gen. sp.; test: Compound was evaluated in vivo for inhibition of HLE-induced hemorrhage in hamster lung at 30 microg 30 min after administration; format: functional, Cricetulus griseus; in short: as §1
[3] = target: T1, Neutrophil elastase (Homo sapiens) (UniProt P08246)
T1 sequence (whole entry): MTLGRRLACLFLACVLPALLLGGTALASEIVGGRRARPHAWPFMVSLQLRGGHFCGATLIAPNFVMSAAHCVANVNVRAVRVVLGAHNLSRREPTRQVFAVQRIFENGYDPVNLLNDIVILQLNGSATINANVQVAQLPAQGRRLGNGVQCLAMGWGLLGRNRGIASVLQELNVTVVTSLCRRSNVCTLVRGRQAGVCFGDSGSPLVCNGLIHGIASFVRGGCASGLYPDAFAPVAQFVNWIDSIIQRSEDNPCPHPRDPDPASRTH

[4] = Half-life value of the compound.; format: ADME
In short: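 Chemical stability: compound dissolved at 1 mg/mL in 0.5 M MOPS, pH 8.0, held at 25 °C in capped vial; aliquots quenched in 2% aqueous TFA and analysed by reverse-phase HPLC over one to two half-lives. Peak areas fit to first-order decay F(t)=A/2^(t/t1/2) to give t1/2.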

[5] = tested on: Cricetinae gen. sp.; test: Inhibitory activity against Human Leukocyte Elastase by Lung Hemorrhage assay (at 200 ug/animal); format: functional, Cricetulus griseus
In short: (§2)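 Hamster duration protocol: 200 μg/animal given intratracheally 60, 120, 180 or 240 min before IT HLE instillation; hemorrhage scored after 3 h as hemoglobin (414 nm) in saline lung lavage, relative to vehicle-treated animals; three animals per point. T50 taken as time at which 50% inhibition is still obtained.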

[6] = tested on: Cricetinae gen. sp.; test: Inhibitory activity against Human Leukocyte Elastase by Lung Hemorrhage assay ( at 30 min); format: functional, Cricetulus griseus; in short: as §1
[7] = tested on: Cricetinae gen. sp.; test: Inhibitory activity against Human Leukocyte Elastase by Lung Hemorrhage assay (Effective dose at 15 microg); format: functional, Cricetulus griseus
[8] = tested on: Cricetinae gen. sp.; test: Compound was evaluated in vivo for inhibition of HLE-induced hemorrhage in hamster lung at 200 microg 1 hr after administration prior to HLE; format: functional, Cricetulus griseus; in short: as §2
[9] = tested on: Cricetinae gen. sp.; test: Compound was evaluated in vivo for inhibition of HLE-induced hemorrhage in hamster lung at 200 microg 2 hr after administration prior to HLE; format: functional, Cricetulus griseus; in short: as §2
[10] = tested on: Cricetinae gen. sp.; test: Compound was evaluated in vivo for inhibition of HLE-induced hemorrhage in hamster lung at 200 microg 3h after administration prior to HLE; format: functional, Cricetulus griseus; in short: as §2
[11] = tested on: Cricetinae gen. sp.; test: Compound was evaluated in vivo for inhibition of HLE-induced hemorrhage in hamster lung at 200 microg 4 hr after administration prior to HLE; format: functional, Cricetulus griseus; in short: as §2
[12] = tested on: Cricetinae gen. sp.; test: Compound was evaluated in vivo for inhibition of HLE-induced hemorrhage in hamster lung at 30 ug 30 min after administration prior to HLE; format: functional, Cricetulus griseus; in short: as §1
[13] = tested on: Cricetinae gen. sp.; test: Compound was evaluated in vivo for inhibition of HLE-induced hemorrhage in hamster lung at 100 microg 30 min after administration prior to HLE; format: functional, Cricetulus griseus; in short: as §1
[14] = tested on: Cricetinae gen. sp.; test: Compound was evaluated in vivo for inhibition of HLE-induced hemorrhage in hamster lung at 10 ug 30 min after administration prior to HLE; format: functional, Cricetulus griseus; in short: as §1
[15] = tested on: Cricetinae gen. sp.; test: Inhibitory activity against Human Leukocyte Elastase by Lung Hemorrhage assay; format: functional, Cricetulus griseus
[16] = organism: Rattus norvegicus; test: Inhibitory activity against Human Leukocyte Elastase by Lung Hemorrhage assay (at 250 ug/animal)
[17] = tested on: Cricetinae gen. sp.; test: Compound was evaluated in vivo for inhibition of HLE-induced hemorrhage in hamster lung at 200 microg, 2 hr after administration prior to HLE; format: functional, Cricetulus griseus; in short: as §2
[18] = tested on: Cricetinae gen. sp.; test: Compound was evaluated in vivo for inhibition of HLE-induced hemorrhage in hamster lung at 200 microg, 3h after administration prior to HLE; format: functional, Cricetulus griseus; in short: as §2
[19] = tested on: Cricetinae gen. sp.; test: Compound was evaluated in vivo for inhibition of HLE-induced hemorrhage in hamster lung at 200 microg, 4 hr after administration prior to HLE; format: functional, Cricetulus griseus; in short: as §2
[20] = tested on: Cricetinae gen. sp.; test: Compound was evaluated in vivo for inhibition of HLE-induced hemorrhage in hamster lung at 30microg, 30 min after administration prior to HLE; format: functional, Cricetulus griseus; in short: as §1
[21] = tested on: Cricetinae gen. sp.; test: Compound was evaluated in vivo for lung hemorrhage inhibitory activity at 200 microg, 1 hr after administration prior to HLE; format: functional, Cricetulus griseus; in short: as §2
[22] = tested on: Cricetinae gen. sp.; test: Compound was evaluated in vivo for inhibition of HLE-induced hemorrhage in hamster lung at 100 microg, 30 min after administration prior to HLE; format: functional, Cricetulus griseus; in short: as §1
[23] = tested on: Cricetinae gen. sp.; test: Compound was evaluated in vivo for inhibition of HLE-induced hemorrhage in hamster lung at 10microg, 30 min after administration prior to HLE; format: functional, Cricetulus griseus; in short: as §1

k obs / 1 [3]: 3700 M⁻¹ s⁻¹
SMILES: CO[C@H]1C(=O)N2C(C(=O)OC(C)(C)C)=C(CSc3nnnn3CC(=O)O)CS(=O)(=O)[C@H]12
Inhibition [1]: 89%
Inhibition [2]: 77%

half-life [4]: 22 h
k obs / 1 [3]: 6200 M⁻¹ s⁻¹
SMILES: CO[C@H]1C(=O)N2C(C(=O)N(C)CC(=O)O)=C(CSc3nc(=O)c(=O)[nH]n3C)CS(=O)(=O)[C@H]12
T50 [5]: 180 min
ED50 [6]: 10 µg
ED50 [7]: 400 µg
Inhibition [8]: 94%
Inhibition [9]: 90%
Inhibition [10]: 64%
Inhibition [11]: 37%
Inhibition [12]: 94%
Inhibition [13]: 98%
Inhibition [14]: 56%
Inhibition [15]: 86%
Inhibition [16]: 82%

k obs / 1 [3]: 900 M⁻¹ s⁻¹
SMILES: CO[C@H]1C(=O)N2C(C(=O)N3CC(O)CC3C(=O)O)=C(COC(C)=O)CS(=O)(=O)[C@H]12 (stereo not given in full)
Inhibition [17]: 81%
Inhibition [18]: 4%
Inhibition [19]: 17%
Inhibition [20]: 95%
Inhibition [21]: 86%
Inhibition [22]: 98%
Inhibition [23]: 78%
